From ChEMBL document CHEMBL1124197, “3-[1-(2-Benzoxazolyl)hydrazino]propanenitrile derivatives: inhibitors of immune complex induced inflammation” (1988)
Activity calls are given as the source filed them. The rule behind the calls is not given here.

tested on: Rattus norvegicus; assay: In vivo inhibition of rat dermal passive revers arthus reaction following p.o. administration; Inactive.; assay type: functional, organism-based

Row | SMILES | ED40
1 | COC(=O)N(CCC#N)c1nc2ccccc2o1 | inactive
2 | NN(CCSc1ccccc1)c1nc2ccccc2o1 | inactive
3 | N#CCCC(N)c1nc2ccccc2o1 (stereo not given) | inactive
4 | CCOC(=O)c1ccc2oc(N(N)CCC#N)nc2c1 | inactive
5 | N#CCCN(N)c1nc2cc(Oc3ccccc3)ccc2o1 | inactive
6 | NN(CCC(=O)O)c1nc2ccccc2o1 | inactive
7 | CNC(=O)NN(CCC#N)c1nc2ccccc2o1 | inactive
8 | N#CCC(=O)N(N)c1nc2ccccc2o1 | inactive
9 | N#CCCN(C=O)c1nc2ccccc2o1 | inactive
10 | N#CCCN(N)c1nc2cc(OCc3ccccc3)ccc2o1 | inactive
11 | CC(C)S(=O)(=O)n1c(N(N)CCC#N)nc2ccccc21 | inactive
12 | N#CCCN(N)c1nc2cc(C(=O)c3ccccc3)ccc2o1 | inactive
13 | NN(CCS(=O)(=O)c1ccccc1)c1nc2ccccc2o1 | inactive
14 | C/N=C(\S)NN(CCC#N)c1nc2ccccc2o1 | inactive
15 | N#CCCN(N)c1nc2cc(-c3ccccc3)ccc2o1 | inactive
16 | N#CCCN(NC(N)=O)c1nc2ccccc2o1 | inactive
17 | CC(=O)N(CCC#N)c1nc2ccccc2o1 | inactive
18 | N#CCCN(NC(=O)NC1CCCCC1)c1nc2ccccc2o1 | inactive
19 | CS(=O)(=O)NN(CCC#N)c1nc2ccccc2o1 | inactive
20 | CN(C)S(=O)(=O)n1c(N(N)CCC#N)nc2ccccc21 | inactive

species: Rattus norvegicus; assay: Effect in rat pleural Carrageenan test (exudate white blood cells (WBC)); assay type: functional

Row | SMILES | ED50
21 | N#CCCN(N)c1nc2ccccc2o1 | 171 µmol/kg
22 | C[C@]12CCC(=O)C=C1CC[C@@H]1[C@@H]2[C@@H](O)C[C@@]2(C)[C@H]1CC[C@]2(O)C(=O)CO [HYDROCORTISONE] | 9 µmol/kg

tested on: Rattus norvegicus; assay: Inhibition of pleural reverse passive Arthus reactions (RPAR) in rat (exudate volume); No significant inhibition at 56 umol/kg (Inactive); assay type: functional, organism-based
How it was run: (§1)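 Fasted male rats were given BSA intravenously, then about 1 h later rabbit anti-BSA intrapleurally. Oral dosing was 30 min before the challenge. After 4 h the rats were killed and pleural exudate fluid volume and white blood cell accumulation were determined. ED50 with 95% confidence limits came from least-squares regression.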

Row | SMILES | ED50
23 | COc1ccc2c(c1)c(CC(=O)O)c(C)n2C(=O)c1ccc(Cl)cc1 [INDOMETHACIN] | inactive

species: Rattus norvegicus; assay: Effective dose required for 40% inhibition of rat dermal reverse passive Arthus reaction (RPAR); assay type: functional
How it was run: (§2)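 Fasted male rats received BSA intravenously and about 1 h later a challenge of rabbit anti-BSA given intradermally. Compound was dosed orally 30 min before the challenge. Rats were killed 4 h later and dermal lesion size was measured. ED40 with 95% confidence limits came from least-squares regression.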

Row | SMILES | ED40
24 | CCNN(CCC#N)c1nc2ccccc2o1 | 196 µM/kg
25 | NN(CC[S+]([O-])c1ccccc1)c1nc2ccccc2o1 (stereo not given) | 719 µM/kg
26 | COc1ccc2oc(N(N)CCC#N)nc2c1 | 59 µM/kg
27 | N#CCCN(NC=O)c1nc2ccccc2o1 | 142 µM/kg
28 | N#CCCN(N)c1nc2c(ccc3ccccc32)o1 | 346 µM/kg
29 | COCCN(N)c1nc2cc(C(F)(F)F)ccc2o1 | 47 µM/kg
30 | Cc1ccc2oc(N(CCC#N)NC=O)nc2c1 | 168 µM/kg
31 | CSc1cc(C(C)(C)C)cc2nc(N(N)CCC#N)oc12 | 801 µM/kg
32 | Cc1cc2nc(N(N)CCC#N)oc2cc1C | 413 µM/kg
33 | Cn1c(N(N)CCC#N)nc2ccccc21 | 349 µM/kg
34 | [2H]C([2H])(C#N)CN(N)c1nc2ccccc2o1 | 255 µM/kg
35 | NN(CCc1ccccn1)c1nc2ccccc2o1 | 258 µM/kg
36 | NC(=O)CCN(N)c1nc2ccccc2o1 | 1009 µM/kg
37 | COCCN(N)c1nc2cc(Cl)ccc2o1 | 136 µM/kg
38 | Cc1cc2oc(N(N)CCC#N)nc2cc1Cl | 36 µM/kg
39 | CS(=O)(=O)CCN(N)c1nc2ccccc2o1 | 278 µM/kg
40 | N#CCCNc1nc2ccccc2o1 | 1302 µM/kg
41 | COC(=O)NN(CCC#N)c1nc2ccccc2o1 | 695 µM/kg
42 | Cc1cc2oc(N(N)CCC#N)nc2c(C)c1C | 139 µM/kg
43 | Cc1cc(C)c2oc(N(N)CCC#N)nc2c1 | 161 µM/kg
44 | Cc1cccc2oc(N(N)CCC#N)nc12 | 356 µM/kg

Row | SMILES | ED40
45 | COCCN(N)c1nc2ccccc2o1 | 300 µM/kg
46 | CCOCCN(N)c1nc2cc(OC)ccc2o1 | 149 µM/kg
47 | N#CCCN(NC=O)c1nc2cc(C(F)(F)F)ccc2o1 | 87 µM/kg
48 | N#CCCN(N)c1nc2ccccc2o1 | 84 µM/kg
49 | COc1ccc2nc(N(N)CCC#N)oc2c1 | 388 µM/kg
50 | Cc1cc(C)c2oc(N(N)CCC#N)nc2c1C | 115 µM/kg
51 | C/C=N\N(CCC#N)c1nc2ccccc2o1 | 625 µM/kg
52 | NN(CCOc1ccccc1)c1nc2ccccc2o1 | 457 µM/kg
53 | NN(CCCO)c1nc2ccccc2o1 | 576 µM/kg
54 | CCc1ccc2oc(N(N)CCC#N)nc2c1 | 330 µM/kg
55 | Cc1cccc2nc(N(N)CCC#N)oc12 | 250 µM/kg
56 | N#CCCN(N)c1nc(-c2ccccc2)co1 | 119 µM/kg
57 | COCCN(N)c1nc2cc(C)ccc2o1 | 127 µM/kg
58 | CCCN(N)c1nc2ccccc2o1 | 400 µM/kg
59 | Cc1nc(N(N)CCC#N)oc1C | 519 µM/kg
60 | Cc1cc(N(N)CCC#N)c2ccccc2n1 | 177 µM/kg
61 | N#CCCN(N)c1nc(-c2ccccc2)c(-c2ccccc2)o1 | 332 µM/kg
62 | C[S+]([O-])c1ccc2oc(N(N)CCC#N)nc2c1 (stereo not given) | 607 µM/kg
63 | Cc1coc(N(N)CCC#N)n1 | 705 µM/kg
64 | N#CCCN(N)c1ncco1 | 360 µM/kg
65 | CSCCN(N)c1nc2ccccc2o1 | 913 µM/kg

Row | SMILES | ED40
66 | CS(=O)(=O)c1ccc2oc(N(N)CCC#N)nc2c1 | 407 µM/kg
67 | C#CCCN(N)c1nc2ccccc2o1 | 348 µM/kg
68 | CSc1ccc2oc(N(N)CCC#N)nc2c1 | 399 µM/kg
69 | N#CCCN(N)c1nc2cc3ccccc3cc2o1 | 306 µM/kg
70 | COc1ccc2oc(N(CCC#N)NC=O)nc2c1 | 200 µM/kg
71 | N#CCCN(N)c1ccc(-c2ccccc2)nn1 | 672 µM/kg
72 | Cc1cc(Cl)cc2nc(N(N)CCC#N)oc12 | 191 µM/kg
73 | N#CCCN(N)C1Cc2ccccc2C1 | 565 µM/kg
74 | CNN(CCC#N)c1nc2ccccc2o1 | 250 µM/kg
75 | NN(CCc1ccccc1)c1nc2ccccc2o1 | 962 µM/kg
76 | COCCN(N)c1nc2cc(OC)ccc2o1 | 43 µM/kg
77 | N#CCCN(N)C1=Nc2ccccc2C1 | 265 µM/kg
78 | Cc1ccc2oc(N(N)CCC#N)nc2c1 | 83 µM/kg
79 | N#CCCN(N)C1=NS(=O)(=O)c2ccccc21 | 643 µM/kg
80 | CC(CC#N)N(N)c1nc2ccccc2o1 (stereo not given) | 245 µM/kg
81 | CCN(N)c1nc2ccccc2o1 | 254 µM/kg
82 | N#CCCN(N)c1cnccn1 | 760 µM/kg
83 | COC(=O)CCN(N)c1nc2ccccc2o1 | 1208 µM/kg
84 | N#CCCN(N)c1nc2cc(F)ccc2o1 | 141 µM/kg
85 | N#CCCN(N)c1nc2cccc(Cl)c2o1 | 275 µM/kg
86 | CC(=O)NN(CCC#N)c1nc2ccccc2o1 | 402 µM/kg

Row | SMILES | ED40
87 | CC(C)(C)c1ccc2oc(N(N)CCC#N)nc2c1 | 345 µM/kg
88 | Cc1ccc2nc(N(N)CCC#N)oc2c1 | 216 µM/kg
89 | COc1cc2nc(N(N)CCC#N)oc2cc1OC | 650 µM/kg
90 | NN(CCOc1ccc(F)cc1)c1nc2ccccc2o1 | 800 µM/kg
91 | C=NN(CCC#N)c1nc2ccccc2o1 | 845 µM/kg
92 | N#CCCSc1nc2ccccc2o1 | 1268 µM/kg
93 | N#CCCN(N)c1nc2cc(C(F)(F)F)ccc2o1 | 26 µM/kg
94 | N#CCCN(N)c1nc2cc(Cl)ccc2o1 | 177 µM/kg
95 | COCCN(N)c1nc2cc(C#N)ccc2o1 | 181 µM/kg
96 | CC(C#N)CN(N)c1nc2ccccc2o1 (stereo not given) | 210 µM/kg
97 | C[C@]12CCC(=O)C=C1CC[C@@H]1[C@@H]2[C@@H](O)C[C@@]2(C)[C@H]1CC[C@]2(O)C(=O)CO [HYDROCORTISONE] | 33 µM/kg
98 | N#CCCN(N)c1nccs1 | 390 µM/kg
99 | NN(CCN1CCOCC1)c1nc2ccccc2o1 | 825 µM/kg
100 | CCN(CC)CCN(N)c1nc2ccccc2o1 | 611 µM/kg
101 | NN(CCO)c1nc2ccccc2o1 | 1247 µM/kg
102 | N#CCCN(N)c1nc2ccccc2s1 | 128 µM/kg
103 | N#CCCN(N)c1ncc(-c2ccccc2)cn1 | 121 µM/kg
104 | N#CCCN(N)c1nc2cc(C#N)ccc2o1 | 66 µM/kg

tested on: Rattus norvegicus; assay: Effective dose of compound for 40% inhibition of rat dermal reverse passive Arthus reaction (RPAR) on peroral administration; No significant inhibition at 56 umol/kg (Inactive); assay type: functional, organism-based; how it was run: as §2

Row | SMILES | ED40
105 | COc1ccc2c(c1)c(CC(=O)O)c(C)n2C(=O)c1ccc(Cl)cc1 [INDOMETHACIN] | inactive

species: Rattus norvegicus; assay: Effect in rat pleural Carrageenan test (exudate volume); assay type: functional

Row | SMILES | ED50
106 | COc1ccc2c(c1)c(CC(=O)O)c(C)n2C(=O)c1ccc(Cl)cc1 [INDOMETHACIN] | 1.1 µmol/kg
107 | N#CCCN(N)c1nc2ccccc2o1 | 105 µmol/kg
108 | C[C@]12CCC(=O)C=C1CC[C@@H]1[C@@H]2[C@@H](O)C[C@@]2(C)[C@H]1CC[C@]2(O)C(=O)CO [HYDROCORTISONE] | 12 µmol/kg

tested on: Rattus norvegicus; assay: Inhibition of pleural reverse passive Arthus reactions (exudate white blood cells (WBC)); No significant inhibition at 56 umol/kg (Inactive); assay type: functional, organism-based; how it was run: as §1

Row | SMILES | ED50
109 | COc1ccc2c(c1)c(CC(=O)O)c(C)n2C(=O)c1ccc(Cl)cc1 [INDOMETHACIN] | inactive

tested on: Rattus norvegicus; assay: Effect in rat pleural Carrageenan test (exudate white blood cells (WBC)); No significant effect at 28 umol/kg (Not active); assay type: functional, organism-based

Row | SMILES | ED50
110 | COc1ccc2c(c1)c(CC(=O)O)c(C)n2C(=O)c1ccc(Cl)cc1 [INDOMETHACIN] | inactive

species: Rattus norvegicus; assay: Inhibition of pleural reverse passive Arthus reactions (RPAR) in rat (exudate volume); assay type: functional; how it was run: as §1

Row | SMILES | ED50
111 | COc1ccc2oc(N(N)CCC#N)nc2c1 | 155 µmol/kg
112 | N#CCCN(N)c1nc2ccccc2o1 | 238 µmol/kg
113 | Cc1ccc2oc(N(N)CCC#N)nc2c1 | 148 µmol/kg
114 | N#CCCN(N)c1nc2cc(C(F)(F)F)ccc2o1 | 70 µmol/kg
115 | C[C@]12CCC(=O)C=C1CC[C@@H]1[C@@H]2[C@@H](O)C[C@@]2(C)[C@H]1CC[C@]2(O)C(=O)CO [HYDROCORTISONE] | 38 µmol/kg

species: Rattus norvegicus; assay: Inhibition of pleural reverse passive Arthus reactions (exudate white blood cells (WBC)); assay type: functional; how it was run: as §1

Row | SMILES | ED50
116 | COc1ccc2oc(N(N)CCC#N)nc2c1 | 116 µmol/kg
117 | N#CCCN(N)c1nc2ccccc2o1 | 243 µmol/kg
118 | Cc1ccc2oc(N(N)CCC#N)nc2c1 | 175 µmol/kg
119 | N#CCCN(N)c1nc2cc(C(F)(F)F)ccc2o1 | 92 µmol/kg
120 | C[C@]12CCC(=O)C=C1CC[C@@H]1[C@@H]2[C@@H](O)C[C@@]2(C)[C@H]1CC[C@]2(O)C(=O)CO [HYDROCORTISONE] | 50 µmol/kg
